Screening data deposited in PubChem BioAssay by several laboratories.
Rows were chosen to be rich in hits. Some 7.6% of all compounds tested hit in one or more screens of this group.
D1 allo mod = D1 dopamine receptor (human) allosteric modulation; HEK293 D1, CRE-luciferase, dopamine EC30 potentiation; actives deviate in either direction; P21728; 58,000 compounds, 5.9% hits; B-score at 10 µM; AID 641;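 active means luminescence count or its row- and column-corrected plate score outside the 99.7% band of the plate's sample wells, on either side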
Jurkat viability = cytotoxic compounds reducing Jurkat cell viability. Jurkat E6.1 viability, ATP luminescence, 48 h. inhibition, % at 4 µM. 56,000 compounds, 1.2% hits;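 active means inhibition above the mean inhibition of all tested compounds plus 3 SD, cut at about 28% in these data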
M1 antagonist = M1 muscarinic receptor (rat) antagonism; CHO-M1 cells, Fluo-4 calcium, ACh EC80 antagonist mode; hits give low values; B-score at 10 µM; 64,000 compounds, 3.4% hits;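 active means calcium fluorescence response, raw or row-and-column corrected B-score, differing from the plate sample mean either way at a set confidence level, mostly lower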
hDAT+cocaine = modulates human dopamine transporter uptake under cocaine. LLC-PK1 hDAT cells, [14C]-dopamine uptake with cocaine IC80; actives deviate in either direction. B-score at 10 µM. 110,000 compounds, 1.3% hits. AID 449768;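 active means Z score or B-score, a plate-position-corrected score, falls beyond the plate's 99.7% confidence bounds, in either direction; inactive means both scores lie inside the 99.7% bounds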;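 further: scored against the spread of the other compound wells on the same plate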
M1 agonist = activates the M1 muscarinic receptor; CHO-M1 cells, Fluo-4 calcium fluorescence, agonist mode; hits give high values; B-score at 10 µM; 64,000 compounds, 3% hits;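 active means fluorescence rise, raw or as B-score row- and column-corrected plate score, outside the 99.7% band of its plate's samples, either direction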
HEK293 NFkB inh = inhibitors of the PMA/ionomycin-induced NF-kB reporter in HEK293 cells. HEK-293 NF-kB luciferase reporter, luminescence. inhibition, % at 3 µM. 62,000 compounds, 0.21% hits;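 active means inhibition above the mean of all tested compounds plus 3 SD, cut at about 40% in these data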;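 further: 0% = stimulated DMSO wells and 100% = 10 µM reference inhibitor 5653914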
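Reagent: PMA plus ionomycin mix as NF-kB-activating stimulus. Assay system: NF-kB luciferase reporter HEK-293 cells. Technique: luminescence from luciferase substrate reagent. Incubation: 1 h compound pre-incubation, 16 h PMA/ionomycin at 37 °C. Benchmarks: DMSO only as uninhibited control, 10 µM reference inhibitor as full inhibition. Repeats: tested once.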
M1 ag confirm = rat M1 muscarinic agonism, confirmation. shares compounds with M1 agonist. CHO-M1 cells, Fluo-4 calcium fluorescence, agonist mode; actives lie on both sides. fluorescence change (max-min) at 10 µM. 1,700 compounds, 19% hits. AID 1488;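 active means fluorescence change differs from the solvent-only DMSO control mean at a set confidence level in both duplicate runs; inconclusive means differs from solvent-only control mean in just one of two runs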;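 further: an EC20 dose of acetylcholine follows compound addition during the same imaging run; raw fluorescence intensity difference in instrument units with no normalization to controls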
M4 agonist ctr = activates rat M4 receptor in counter-screen for M1 agonists; shares compounds with M1 agonist; CHO M4/Gqi5 cells, Fluo-4 calcium fluorescence, agonist mode; actives lie on both sides; fluorescence change (max-min) at 10 µM; 1,700 compounds, 9% hits;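 active means fluorescence change differing from the plate's solvent-only control wells at 99.7% confidence in both duplicates, whether higher or lower; inconclusive means differs from solvent controls in only one of two duplicates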
Target sequence (P08485 whole entry, looked up): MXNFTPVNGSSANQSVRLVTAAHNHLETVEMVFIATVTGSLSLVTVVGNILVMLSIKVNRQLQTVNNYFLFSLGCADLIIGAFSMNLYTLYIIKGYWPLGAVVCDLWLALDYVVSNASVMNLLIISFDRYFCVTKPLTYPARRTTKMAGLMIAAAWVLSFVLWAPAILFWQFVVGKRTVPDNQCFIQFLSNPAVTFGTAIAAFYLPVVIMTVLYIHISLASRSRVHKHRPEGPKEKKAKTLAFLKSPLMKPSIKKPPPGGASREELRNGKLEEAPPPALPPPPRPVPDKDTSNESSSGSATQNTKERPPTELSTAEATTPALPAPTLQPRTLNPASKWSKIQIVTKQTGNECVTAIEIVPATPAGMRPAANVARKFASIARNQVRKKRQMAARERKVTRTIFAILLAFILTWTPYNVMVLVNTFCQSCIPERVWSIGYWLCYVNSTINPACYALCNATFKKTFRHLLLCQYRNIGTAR
Numbers without * were called inactive; ? = inconclusive; . = no result given.

SMILES	D1 allo mod	Jurkat viability	M1 antagonist	hDAT+cocaine	M1 agonist	HEK293 NFkB inh	M1 ag confirm	M4 agonist ctr
COC(=O)CC1Sc2ccccc2NC1=O (stereo not drawn)	0.21	-3	-0.29	-0.047	-0.31	17	.	.
COc1cc(C(=O)OCc2cc3ccccc3[nH]c2=O)cc(OC)c1OC	1	-5	-0.088	1.8	-0.23	20	.	.
COCC(=O)NC(c1ccccc1)c1ccccc1	0.54	7	-0.34	-1	13*	12	-11	-37
Cc1oc(-c2cccc(Cl)c2)nc1CN1CCC(C(=O)N2CCN(c3ccccc3F)CC2)CC1	-0.26	3	-0.64	.	-2	11	.	.
COc1cccc(C(=O)OCc2ccccc2C#N)c1O	0.51	-6	0.4	-0.33	-2.2*	14	-27*	-79*
Cc1ccccc1-c1nc2ccccc2[nH]1	.	.	.	0.93	.	.	.	.
COc1ccc(CCNc2oc(-c3ccccc3OC)nc2C#N)cc1OC	3.1	-2	0.35	4.6*	3.6*	24	-22	-74*
Cn1c(SCC(N)=O)nnc1C1CCN(C(=O)NC2CCCCC2)CC1	0.06	-3	0.56	-0.52	0.25	10	.	.
O=C(COC(=O)c1cccc(S(=O)(=O)NCc2ccccc2)c1)Nc1ccccc1OC(F)F	.	.	.	0.031	.	.	.	.
Cc1ccc(CN2CCNC(=O)C2CC(=O)O)cc1 (stereo not drawn)	0.33	-3	0.98	-0.22	-0.03	2	.	.
Cc1ccc(C(=O)NCCn2cc(SCC(=O)Nc3nnc(C)s3)c3ccccc32)cc1	-1.3	4	-0.094	1.1	2.9*	26	?	-58
Cc1cc2cc(CNC(=O)Nc3ccccc3)ccc2n1C	-1	-1	-0.3	-0.76	-1.1	-16	.	.
COC(=O)c1cc(NC(=O)C2COc3ccccc3O2)ccc1Cl (stereo not drawn)	.	2	-0.6	0.11	5.7*	-5	-17	-33
CCOC(=O)c1oc2ccccc2c1CN1CCN(c2ccccc2)CC1	-0.32	5	0.87	-0.74	0.11	-1	.	.
O=C(CCN1CCCCC1)c1ccccc1	.	.	.	-0.91	.	.	.	.
Nc1nnc(N2CCc3ccccc32)s1	0.29	5	0.34	-0.46	3.4*	15	?	-72*
Cc1ccc(CCNC(=O)C2CCCN(c3nc4ccccc4o3)C2)cc1 (stereo not drawn)	-0.19	-7	-0.99	-0.059	7.5*	14	-10	-27
COc1ccccc1Oc1ccc(S(=O)(=O)NCc2ccccn2)cc1	-1.3	.	-0.21	-0.33	12*	9	?	?
O=C(NCCN1CCOCC1)c1ccc(CS(=O)(=O)Cc2ccccc2F)o1	.	.	0.35	0.63	-1.2	5	.	.
COc1ccc(-c2noc(-c3ccccc3C(=O)Nc3cccnc3)n2)cc1OC	2	-4	-0.15	-1.4	-0.5	18	.	.
CCOC(=O)c1sc2nc3n(c(=O)c2c1C)CCC(C)CC3 (stereo not drawn)	1.9	1	0.029	-0.39	1.2	9	.	.
CCOC(=O)c1c(C)oc2c1c1c(c3ccccc32)OCN(Cc2ccccn2)C1	.	.	.	-1.1	.	.	.	.
COc1cccc2c1OC1(C)CC2NC(=O)N1c1cccc(C(=O)Nc2ccc3c(c2)OCCO3)c1 (stereo not drawn)	-1.1	.	0.45	1.8	7.8*	5	-16	?
Cc1cccc(N2CCN(C(=O)C3CCN(c4nnc(-n5cccc5)s4)CC3)CC2C)c1 (stereo not drawn)	.	9	-1.6	0.35	16*	20	?	-48
O=c1c(C=NCCCn2ccnc2)c(-c2ccccc2)[nH]n1-c1nc2ccccc2s1	1.6	.	-1.1	1.1	5.2*	.	-4.6	-18
SMILES	D1 allo mod	Jurkat viability	M1 antagonist	hDAT+cocaine	M1 agonist	HEK293 NFkB inh	M1 ag confirm	M4 agonist ctr
CCCCc1cc(O)c(CCCC)c(O)c1	2.4	2	-3.3*	0.41	37*	-5	275*	320*
CCn1cc(C(=O)NCc2ccco2)c(=O)c2cc(S(=O)(=O)N3CCCCCC3)ccc21	0.78	23	0.61	1.2	0.51	15	.	.
O=C(NCCCN1CCOCC1)c1cc(-c2ccc(Br)cc2)on1	-0.91	-4	-0.5	0.28	2.2*	-11	?	-44
CCc1ccc2[nH]c(=O)c(C(c3nnnn3CCOC)N3CCN(c4ccccc4F)CC3)cc2c1 (stereo not drawn)	0.68	0	.	0.098	.	16	.	.
CCOC(=O)Cc1nnc2c(Nc3ccccc3F)nc3nonc3n12	-2.5	12	-0.64	-1	4.3*	24	?	-54
CCc1ccc(-c2nc(CSCC(=O)N3CCN(c4ccccn4)CC3)c(C)o2)cc1	-1.6	25	-1.4	-0.22	4.6*	11	-6.3	?
CCOC(=O)c1ccc(S(=O)(=O)Nc2ccccc2-c2nnn(CC)n2)cc1	0.042	5	-3*	0.9	3.8*	10	?	?
COc1ccc(C(=O)NCCn2cc(SCC(=O)Nc3cc(C)on3)c3ccccc32)cc1OC	0.23	4	-0.16	-0.13	3.5*	4	-27*	-53
Oc1[nH]c2ccccc2c1/C=N/c1nccs1	-0.4	2	-1.2	.	-0.71	-5	.	.
CC1Cc2ccccc2N1C(=O)CSc1nc(N)cc(=O)[nH]1 (stereo not drawn)	.	.	.	-0.88	.	.	.	.
Cc1nc(SCC(=O)NCc2ccco2)c2c(C)c(C)sc2n1	1.9	1	0.11	-0.79	11*	15	-10	-43
O=C(CSc1ccc2nnc(-c3ccccc3)n2n1)N1CCN(c2ccccc2)CC1	-0.37	-2	-0.72	.	0.038	16	.	.
O=C(C1CCC1)N1CCc2cc(S(=O)(=O)N3CCCCC3)ccc21	1.1	7	-0.26	-0.61	-0.51	-13	.	.
CCOC(=O)c1c(C)[nH]c(C=Nc2ccccc2)c1O	-0.0021	6	-0.98	0.55	-2.2*	23	-20	-33
O=C(CSc1nnnn1-c1ccc2c(c1)CCC2)NCc1cccs1	0.57	5	-0.71	0.35	-0.012	10	.	.
Cc1ccc(C)c2[nH]c(=O)c(CN(Cc3ccco3)C(=O)Nc3ccccc3)cc12	.	-2	-0.37	0.085	5.2*	20	-13	-47
CCOc1ccc(C2CC(c3cccc(OC)c3)n3nc(N)nc3N2)cc1 (stereo not drawn)	1.8	1	0.03	1.1	-0.33	4	.	.
Cc1sc2nc(C(C)C)nc(SCC(=O)NCc3ccco3)c2c1C	0.96	8	-0.84	0.032	0.028	1	.	.
